ChEMBL document CHEMBL1156332, “Polysubstituted pyrazoles, part 6. Synthesis of some 1-(4-chlorophenyl)-4-hydroxy-1H-pyrazol-3-carbonyl derivatives linked to nitrogenous heterocyclic ring systems as potential antitumor agents” (2010)
Active and inactive are the calls of the source. The rule behind the calls is not given here.

Assays:
Type in all cases: functional
[1] = test system: SNB-75; assay: Growth inhibition of human SNB75 cells after 48 hrs by sulforhodamine B assay; settings: SNB-75, 48 h
In short: (§1)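 Adherent lines plated and held 24 h at 37 °C, 5% CO2, 100% humidity; time-zero plates TCA-fixed at drug addition. Drugs from DMSO stocks were made into five concentrations by 10-fold or half-log serial dilution and applied for 48 h continuous exposure. Cells were fixed with cold TCA (10% final) for 60 min at 4 °C, then stained with 0.4% SRB in 1% acetic acid for 10 min. Dye was solubilized in 10 mM Tris base and read at 515 nm. GI50 was taken from log concentration–growth curves.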

[2] = test system: SK-MEL-2; assay: Growth inhibition of human SK-MEL-2 cells after 48 hrs by sulforhodamine B assay; in short: as §1
[3] = test system: TK-10; assay: Growth inhibition of human TK10 cells after 48 hrs by sulforhodamine B assay; settings: TK-10, 48 h; in short: as §1
[4] = test system: SF-539; assay: Growth inhibition of human SF539 cells after 48 hrs by sulforhodamine B assay; settings: SF-539, 48 h; in short: as §1
[5] = test system: SF-295; assay: Growth inhibition of human SF295 cells after 48 hrs by sulforhodamine B assay; settings: SF-295, 48 h
In short: (§2)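 NCI 60-line panel, five concentrations (0.01–100 µM) from DMSO stock diluted in medium with gentamicin. Cells were plated 24 h before dosing, with time-zero plates fixed at drug addition, then exposed 48 h at 37 °C, 5% CO₂. Adherent cells were fixed with cold TCA (10% final) and suspension cells with 16% TCA. Staining used 0.4% SRB, solubilised in 10 mM Tris and read at 515 nm. GI₅₀ was taken from log concentration–% growth curves.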

[6] = test system: SK-OV-3; assay: Growth inhibition of human SKOV3 cells after 48 hrs by sulforhodamine B assay; settings: SK-OV-3, 48 h; in short: as §1
[7] = test system: ACHN; assay: Growth inhibition of human ACHN cells after 48 hrs by sulforhodamine B assay; in short: as §2
[8] = test system: MOLT-4; assay: Growth inhibition of human MOLT4 cells after 48 hrs by sulforhodamine B assay; settings: MOLT-4, 48 h; in short: as §2
[9] = test system: HCC 2998; assay: Growth inhibition of human HCC2998 cells after 48 hrs by sulforhodamine B assay; settings: HCC 2998, 48 h; in short: as §2
[10] = test system: NCI-H522; assay: Growth inhibition of human NCI-H522 cells after 48 hrs by sulforhodamine B assay; settings: NCI-H522, 48 h; in short: as §2
[11] = test system: RXF 393; assay: Growth inhibition of human […] cells after 48 hrs by sulforhodamine B assay; settings: RXF 393, 48 h; in short: as §2
[12] = Cytotoxicity against human leukemia cells after 48 hrs by sulforhodamine B assay; settings: Leukemia cell
In short: (§3)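 NCI five-dose screen: about 60 human tumour lines grouped into nine subpanels were plated and incubated 24 h before dosing. Compounds went in as DMSO stock and were diluted in medium to five final concentrations (0.01–100 µM). Exposure was 48 h continuous at 37 °C, 5% CO₂, followed by TCA fixation and SRB staining read at 515 nm. Per-line GI₅₀, TGI and LC₅₀ came from log concentration–% growth curves, averaged per subpanel as MG-MID.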

[13] = test system: PC-3; assay: Growth inhibition of human PC3 cells after 48 hrs by sulforhodamine B assay; settings: PC-3, 48 h; in short: as §2
[14] = Growth inhibition of human NCI-H322 cells after 48 hrs by sulforhodamine B assay; settings: NCI-H322, 48 h; in short: as §2
[15] = test system: DU-145; assay: Growth inhibition of human DU145 cells after 48 hrs by sulforhodamine B assay; settings: DU-145, 48 h; in short: as §2
[16] = test system: HCT-15; assay: Growth inhibition of human HCT15 cells after 48 hrs by sulforhodamine B assay; settings: HCT-15, 48 h; in short: as §2
[17] = test system: NCI-H226; assay: Growth inhibition of human NCI-H226 cells after 48 hrs by sulforhodamine B assay; settings: NCI-H226, 48 h; in short: as §2
[18] = test system: COLO 205; assay: Growth inhibition of human COLO205 cells after 48 hrs by sulforhodamine B assay; settings: COLO 205, 48 h; in short: as §2
[19] = test system: SK-MEL-5; assay: Growth inhibition of human SK-MEL-5 cells after 48 hrs by sulforhodamine B assay; settings: SK-MEL-5, 48 h; in short: as §1
[20] = test system: U-251; assay: Growth inhibition of human U251 cells after 48 hrs by sulforhodamine B assay; settings: U-251, 48 h; in short: as §1
[21] = Growth inhibition of human Hs 578T cells after 48 hrs by sulforhodamine B assay; in short: as §2
[22] = test system: RPMI-8226; assay: Growth inhibition of human RPMI8226 cells after 48 hrs by sulforhodamine B assay; settings: RPMI-8226, 48 h; in short: as §2
[23] = test system: NCI-H23; assay: Growth inhibition of human NCI-H23 cells after 48 hrs by sulforhodamine B assay; settings: NCI-H23, 48 h; in short: as §2
[24] = Cytotoxicity against human renal cancer cells after 48 hrs by sulforhodamine B assay; settings: Cancer cell lines; in short: as §3
[25] = test system: OVCAR-4; assay: Growth inhibition of human OVCAR4 cells after 48 hrs by sulforhodamine B assay; settings: OVCAR-4, 48 h; in short: as §2
[26] = test system: OVCAR-8; assay: Growth inhibition of human OVCAR8 cells after 48 hrs by sulforhodamine B assay; settings: OVCAR-8, 48 h; in short: as §2
[27] = test system: K562; assay: Growth inhibition of human K562 cells after 48 hrs by sulforhodamine B assay; in short: as §2
[28] = test system: CAKI-1; assay: Growth inhibition of human Caki1 cells after 48 hrs by sulforhodamine B assay; settings: CAKI-1, 48 h; in short: as §2
[29] = test system: SR; assay: Growth inhibition of human SR cells after 48 hrs by sulforhodamine B assay
In short: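 Suspension leukemia line pre-incubated 24 h at 37 °C, 5% CO2; time-zero plates fixed at drug addition. Five drug concentrations were made by serial dilution from DMSO stocks and applied for 48 h. Settled cells were fixed with 80% TCA (16% final), stained with 0.4% SRB in 1% acetic acid, solubilized in 10 mM Tris base, and read at 515 nm. GI50 = concentration giving 50% decrease in net growth.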

SMILES | GI50 [1] [nM] | GI50 [3] [nM] | GI50 [4] [nM] | GI50 [5] [nM] | GI50 [6] [nM] | GI50 [7] [nM] | GI50 [9] [nM] | GI50 [10] [nM] | GI50 [11] [nM] | GI50 [12] [nM] | TGI [12] [nM] | GI50 [14] [nM] | GI50 [15] [nM] | GI50 [16] [nM] | GI50 [17] [nM] | GI50 [18] [nM] | GI50 [19] [nM] | GI50 [20] [nM] | GI50 [21] [nM] | GI50 [22] [nM] | other results
O=C(c1nn(-c2ccc(Cl)cc2)cc1O)n1nc(-c2ccco2)cc1C(F)(F)F | 820 | 1450 | 2810 | 480 | 3550 | 2530 | 10500 | 2670 | 30 | 1760 | 80700 | 830 | 10500 | 1440 | 2710 | 2970 | 2490 | 5860 | 640 | 1420 | GI50 ([2]; SK-MEL-2, 48 h): 3820 nM; GI50 [8]: 2550 nM; GI50 [13]: 26300 nM; GI50 [23]: 5590 nM; GI50 [24]: 3850 nM; TGI [24]: 75600 nM; GI50 [25]: 2430 nM; GI50 [26]: 1880 nM; GI50 ([27]; K562, 48 h): 1720 nM; GI50 [28]: 2430 nM
N#Cc1cnn(C(=O)c2nn(-c3ccc(Cl)cc3)cc2O)c1N | 250 | 280 | 320 | 160 | 520 | 320 | 650 | 210 | 510 | 270 | 3230 | 440 | 570 | 340 | 370 | 910 | 480 | 290 | 190 | 210 | GI50 ([2]; SK-MEL-2, 48 h): 910 nM; GI50 [8]: 290 nM; GI50 [29]: 280 nM; LC50 (concentration killing 50% of cells) [12]: 44300 nM; GI50 [13]: 330 nM; GI50 [23]: 370 nM; GI50 [24]: 360 nM; LC50 [24]: 75000 nM; TGI [24]: 8990 nM; GI50 [25]: 460 nM; GI50 [26]: 480 nM; GI50 ([27]; K562, 48 h): 250 nM; GI50 [28]: 280 nM
Cc1cc(C)n(C(=O)c2nn(-c3ccc(Cl)cc3)cc2O)n1 | 3520 | 4710 | 3050 | 1810 | 7040 | 3770 | 15100 | 7370 | 4580 | 3650 | 74300 | 6170 | 6230 | 3530 | 4660 | 18500 | 6760 | 2680 | 3210 | 3340 | GI50 [29]: inactive; GI50 [13]: 7050 nM; GI50 [23]: 3310 nM; GI50 [24]: 4520 nM; TGI [24]: 71300 nM; GI50 [25]: 9190 nM; GI50 [26]: 5960 nM; GI50 [27]: inactive; GI50 [28]: 4230 nM
Cc1c2c(nn1C(=O)c1nn(-c3ccc(Cl)cc3)cc1O)-c1ccccc1CC2 | 29 | 33 | 41 | 20 | 160 | 48 | 502 | 55 | 47 | 42 | 10200 | 54 | 50 | 52 | 45 | 291 | 370 | 31 | 21 | 38 | GI50 ([2]; SK-MEL-2, 48 h): 5540 nM; GI50 [8]: 43 nM; GI50 [13]: 37 nM; GI50 [23]: 41 nM; GI50 [24]: 92 nM; TGI [24]: 67700 nM; GI50 [25]: 264 nM; GI50 [26]: 53 nM; GI50 ([27]; K562, 48 h): 30 nM; GI50 [28]: 127 nM
CC1=NN(C(=O)c2nn(-c3ccc(Cl)cc3)cc2O)C(=O)C1 | 530 | 790 | 1700 | 230 | 1530 | 880 | 3670 | 2840 | 15400 | 1030 | 52900 | 850 | 5220 | 680 | 1400 | 4810 | 1700 | 410 | 280 | 1660 | GI50 [8]: 1870 nM; GI50 [29]: 420 nM; GI50 [23]: 2900 nM; GI50 [24]: 1670 nM; TGI [24]: 77000 nM; GI50 [25]: 2400 nM; GI50 [26]: 1490 nM; GI50 ([27]; K562, 48 h): 650 nM; GI50 [28]: 1060 nM
O=C1CC(=O)N(C(=O)c2nn(-c3ccc(Cl)cc3)cc2O)N1 | 240 | 350 | 370 | 150 | 1920 | 580 | 4740 | 300 | 310 | 420 | 10800 | 530 | 980 | 490 | 730 | 940 | 1920 | 180 | 190 | 380 | GI50 [2]: inactive; GI50 [8]: 410 nM; GI50 [29]: 260 nM; GI50 [13]: 360 nM; GI50 [23]: 490 nM; GI50 [24]: 850 nM; TGI [24]: 71800 nM; GI50 [25]: 1520 nM; GI50 [26]: 640 nM; GI50 ([27]; K562, 48 h): 290 nM; GI50 [28]: 650 nM
